Experimental data published in PMC4979993 (Nature structural & molecular biology, 2011).
Values joined by “and” are separate entries in the source; they are usually repeats but may differ in a detail not shown here. Identical values can stand only once. “Also recorded” adds a separate entry of the source.

Assays:
Aβ1–40 [1] = experiment: cTCCD single-molecule analysis of Aβ1–40 aggregation; type: biochemical
Summary of the method: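 Equimolar HiLyteFluor488- and HiLyteFluor647-labeled Aβ1–40 (2 μM) in SSPE pH 7.4, 37 °C, 200 rpm agitation; with or without clusterin at 1:1 molar. Sampled every 2–3 h and diluted to picomolar for two-colour confocal coincidence detection (1 ms bins, stage scanned 200 µm s⁻¹). Coincident bursts were scored as oligomers. Apparent size came from their brightness relative to non-coincident monomer bursts; n=3.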

Aβ1–40 fibrils = Aβ1–40 fibrils (Homo sapiens, UniProt P05067); experiment: cTCCD analysis of disaggregation of Aβ1–40 fibrils; type: biochemical; details: for ΔG° (dimer) / ΔG° (larger oligomer): from steady state apparent size distributions
Summary of the method: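 Fibrils grown statically from 8 μM labeled Aβ1–40, 72 h, 37 °C. Pelleted at ~10,000×g for 30 min, washed twice in SSPE pH 7.4, then resuspended. Where used, AlexaFluor647-labeled human serum clusterin was incubated with fibrils 12–16 h at 21 °C and unbound removed by centrifugation (100–200 nM bound). Released species tracked by cTCCD to plateau (~50 h). Rates fitted with monomolecular dissociation functions.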

Aβ1–40 [2] = experiment: TIRFM imaging of species in Aβ1–40 aggregation; type: biochemical
Summary of the method: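 Dual-label HiLyteFluor488/HiLyteFluor647 Aβ1–40 (monomer stocks in pH 12 NaOH, ice-sonicated 30 min) diluted into SSPE pH 7.4. Incubated 24 h at 37 °C with 200 rpm agitation. Human serum-derived clusterin was added at 4 h where used. Species on surface imaged by two-colour TIRFM (488 and 633 nm excitation, split-EMCCD, 7.9 frames s⁻¹). Sizes compared by two-sample, two-tailed, independent t-test.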

Aβ1–40 oligomers = experiment: Formation and persistence of clusterin:Aβ complexes; type: binding
Summary of the method: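 HiLyteFluor488 or HiLyteFluor647-labeled Aβ1–40, from NaOH-solubilised monomer in SSPE pH 7.4, is aggregated at 37 °C, 200 rpm, with AlexaFluor647-labeled human serum clusterin at 1:1 molar ratio, or released from pre-formed clusterin-bound fibrils. Complexes are diluted to […] at 21 °C and sampled over time by two-colour coincidence detection (cTCCD). Persistence is compared by two-tailed t-tests.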

Aβ1–40 fibril formation [3] = details: cited from earlier work
Aβ1–40 fibril formation [4] = experiment: Bulk aggregation / fibril formation of Aβ1–40; type: biochemical; details: HiLyteFluor488 or HiLyteFluor647 label, control experiments
amyloid fibrils = details: previous bulk measurements; cited from earlier work
[5] = cited from earlier work
[6] = with clusterin, disaggregation, n=8
[7] = Disaggregation, without clusterin, n=3, s.d.
[8] = Disaggregation, without clusterin, n=12, s.d.
[9] = without clusterin, disaggregation, n=12

## clusterin: extracellular chaperone protein, extracted from human serum
Aβ1–40 [1]; in presence of clusterin
  effect on distribution of the sizes of Aβ1–40 oligomers: not substantially altered
Aβ1–40 fibrils; Disaggregation, with clusterin, n=4, s.d.
  ΔG° (dimer): −25.8 ± 2.6 kJ mol^−1 and −25.8 ± 2.6 (4) kJ mol^−1
Aβ1–40 fibrils; Disaggregation, with clusterin, n=12, s.d.
  ΔG° (larger oligomer): −43.9 ± 1.0 kJ mol^−1 and −43.9 ± 1.0 (12) kJ mol^−1
Aβ1–40 fibrils; clusterin bound to Aβ fibrils
  effect on rate and extent of fibril disaggregation: decrease both the rate and the extent of fibril disaggregation
Aβ1–40 fibrils; with clusterin, disaggregation of fibrils, n=3, s.e.m.
  Rate of clusterin release: (9.8 ± 0.9)×10^−7 (3) s^−1
Aβ1–40 fibrils; with clusterin, disaggregation, n=3
  Final soluble clusterin concentration: 90 ± 14 (3) nM
Aβ1–40 fibrils; [6]
  Final concentration of all species: 120 ± 20 (8) nM
  Final concentration of oligomeric species: 0.42 ± 0.1 (8) nM
Aβ1–40 fibrils; with vs without clusterin, plateau region, n=8, P-value 0.0003, t-test
  effect on monomer concentration: decreased monomer concentration
Aβ1–40 fibrils; with vs without clusterin, plateau region, n=8, P-value 0.002, t-test
  effect on oligomer concentration / total oligomer population: increased oligomer concentration; also recorded: increase in the total oligomer population
Aβ1–40 [2]; 2 μM Aβ1–40, 24 h aggregation, 2 µM clusterin added at 4 h, P-value 0.01
  reduction in average size of species present: approximately 50%
Aβ1–40 oligomers; all oligomers found during aggregation and disaggregation
  binding to soluble oligomers: all of which interact with clusterin to form long-lived, stable complexes; also recorded: binds to all members of the ensemble of soluble oligomers
Aβ1–40 oligomers; formed at 100 nM, after dilution at picomolar concentrations
  persistence of clusterin:Aβ complexes: over 200 h
Aβ1–40 fibril formation [3]
  effect on fibril formation, bulk measurements: strongly inhibits fibril formation

## amyloid-β1–40 [Aβ1–40]
Aβ1–40 [1]; 30 nM Aβ1–40, 37 °C
  oligomers as share of total number of molecules: approximately 1%
Aβ1–40 [1]; 30 nM Aβ1–40, SSPE pH 7.4, 37 °C, agitation
  concentration of oligomers formed: 300 pM
Aβ1–40 [1]; 600 nM – 2 µM and 30 nM, aggregation and disaggregation
  distribution of apparent oligomer sizes: decreased exponentially with increasing apparent size; also recorded: effectively the same as that formed at a concentration of 30 nM; also recorded: approximately exponential decrease with apparent size
Aβ1–40 [1]; 2 μM Aβ1–40, 37 °C
  oligomers as share of total molecules at peak: approximately 1%
Aβ1–40 [1]; 2 μM Aβ1–40, 37 °C, agitation
  decrease in monomer concentration during growth phase of fibril formation: 75%
Aβ1–40 [1]; 2 μM Aβ1–40, SSPE pH 7.4, 37 °C, agitation
  peak concentration of stable oligomeric species: ~ 20 nM
Aβ1–40 [1]; Aggregation, without clusterin, from steady state apparent size distributions, n=4, s.d.
  ΔG° (dimer): −23.0 ± 2.9 (4) kJ mol^−1
Aβ1–40 [1]; cTCCD, apparent size
  range of oligomer sizes formed: dimers to 50mers
Aβ1–40 [1]; ~25–50 pM, 21 °C
  stability of the majority of soluble oligomeric species: over three
Aβ1–40 fibrils; [7]
  ΔG° (dimer): −18.2 ± 0.5 (3) kJ mol^−1
  ΔH° (dimer): −43.8 ± 24.5 (3) kJ mol^−1
  ΔS° dimer: −80.8 ± 83.5 (3) kJ mol^−1
Aβ1–40 fibrils; [8]
  ΔG° (larger oligomer): −38.9 ± 2.7 (12) kJ mol^−1
  ΔH° (larger oligomer): −29.1 ± 0.3 (12) kJ mol^−1
  ΔS° larger than dimer: 28.3 ± 1.1 (12) kJ mol^−1
Aβ1–40 fibrils; [9]
  Final concentration of all species: 270 ± 20 (12) nM
  Final concentration of oligomeric species: 0.16 ± 0.06 (12) nM
Aβ1–40 [2]; 2 μM Aβ1–40 without clusterin, 24 h aggregation, s.e.m.
  average size of species present: 1400 ± 200 nm
Aβ1–40 fibril formation [4]
  effect of fluorophores on bulk aggregation behavior: neither fluorophore had any appreciable effect on the bulk aggregation behavior
Amyloid fibrils
  free energy of the formation of amyloid fibrils: –36 kJ mol^−1
[5]
  Aβ1–40 clearance time in vivo: ~ 14 h
  Aβ1–40 production time in vivo: ~ 15 h
